Data reported in paper PMC4371781 (Biochemistry, 2015).
Where a SMILES comes first, the peptide text is derived from it. Primed or numbered codes have the meaning given here. The star is where a group is joined. FITC = O=C1OC2(c3ccc(O)cc3Oc3cc(O)ccc32)c2ccc(NC(=S)*)cc21; FITC′ = fluorescein; Ahx = NCCCCCC(=O)O

Key:
[1] = biological target: T1, RbAB (pocket domain of Rb) (Homo sapiens, UniProt P06400, A635F/DEL582-633/S634E); test: NMR-monitored titration, 1H–15N HSQC of 15N-labeled RIZ constructs with RbAB; type: binding; conditions: for residues most affected by RbAB binding (loss of HSQC peak volume): 1H–15N HSQC, PBS pH 7.5, 2.5 mM DTT, 25 °C
T1 sequence (P06400 with tags, fused parts or gaps DEL582-633/S634E/A635F limits assumed): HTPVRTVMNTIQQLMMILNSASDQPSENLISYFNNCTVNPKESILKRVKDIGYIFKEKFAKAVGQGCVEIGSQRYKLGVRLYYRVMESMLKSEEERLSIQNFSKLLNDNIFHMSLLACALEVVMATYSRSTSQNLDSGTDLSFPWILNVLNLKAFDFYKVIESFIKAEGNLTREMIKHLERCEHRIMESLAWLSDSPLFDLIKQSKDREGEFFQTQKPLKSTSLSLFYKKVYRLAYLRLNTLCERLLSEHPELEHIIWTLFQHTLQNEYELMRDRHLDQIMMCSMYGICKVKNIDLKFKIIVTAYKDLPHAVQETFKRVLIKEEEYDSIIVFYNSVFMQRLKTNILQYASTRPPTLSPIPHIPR

[2] = biological target: T1, RbAB (pocket domain of Rb); test: Competition-based ITC; type: binding
Method in brief: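 RbAB (Rb residues 372–581 and 636–787 joined by an EF linker, GS N-terminus) was expressed as a GST fusion in E. coli and thrombin-cleaved. At 25 °C in 20 mM Tris pH 7.5, 140 mM NaCl and 2 mM β-mercaptoethanol, the RIZ 297–341 fragment (1154 or 984 μM) was titrated into RbAB (20 or 9 μM). RbAB was pre-mixed with excess competitor: 650 μM FITC-RIZ(254–267) or 459 μM RIZ 197–269 fragment. Kd was derived from the apparent association constant with a competition equation.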

[3] = biological target: T1, RbAB (pocket domain of Rb); test: Fluorescence anisotropy, direct binding assay
Method in brief: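 Assays ran in PBS pH 7.5 with 2.5 mM DTT. Labelled peptide was held constant while RbAB was varied: 0.33 μM FITC-RIZ(254–267) at 25 °C, or 0.40 μM FITC-RIZ(309–319) at 20 °C. FITC was attached at the N-terminus via an aminohexanoyl spacer, with amidated C-termini. TCSPC steady-state anisotropy was corrected with a bound/free quantum-yield ratio (0.65 μM peptide ± 32.5 μM RbAB). Kd was fitted by nonlinear least squares with 95% confidence intervals.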

[4] = biological target: HDAC1 LXCXE-like sequence LXCXE-like sequence (Homo sapiens) (UniProt Q13547); conditions: cited from earlier work
[5] = biological target: T2, AR-N (N-terminal part of the acidic region of RIZ, residues 197-269) (human, UniProt Q13029 197-269); test: fluorescence polarisation
T2 sequence: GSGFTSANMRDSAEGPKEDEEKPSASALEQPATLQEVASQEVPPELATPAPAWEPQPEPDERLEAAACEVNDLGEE

[6] = biological target: T2, AR-N (N-terminal part of the acidic …); test: ITC
FITC-RIZ(309-319) = biological target: T3, FITC-RIZ(309-319) (human, SMILES …); test: fluorescence polarisation
T3 peptide: {FITC-Ahx}-EIRCDEKPEDL-NH2

FITC-RIZ(254-267) = biological target: T4, FITC-RIZ(254-267) (human); test: fluorescence polarisation
T4 peptide: {FITC′-Ahx}-ERLEAAACEVNDLG-NH2

[7] = biological target: T1, RbAB (pocket domain of Rb); test: Isothermal titration calorimetry, direct binding of RbAB
Method in brief: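 RbAB (GST-fusion from E. coli, thrombin-cleaved) was injected stepwise into the cell at 25 °C in 20 mM Tris pH 7.5, 140 mM NaCl and 2 mM β-mercaptoethanol. Titrations were 486 μM RbAB into 28 μM full acidic region (AR), and 524 μM RbAB into 39 μM RIZ 197–269 or 48 μM RIZ 297–341 fragment. Heats of binding were recorded and fitted to a single-binding-site model.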

[8] = NMR structural characterization of AR; type: physicochemical
[9] = from 13Cα, 13Cβ, 1Hα chemical shifts, PBS pH 7.5, 25 °C

EIRCDEKPEDL [peptide containing the IRCDE motif]
effect of competitor peptide on AR signals in presence of RbAB ([1]; 86 μM 15N-labeled AR, ~2-fold molar excess RbAB, 34-fold molar excess of RIZ(309–319) peptide, PBS pH 7.5, 25 °C): the intensity of all AR signals was restored

CC(C)C[C@H](NC(=O)[C@H](CC(=O)O)NC(=O)[C@H](CC(N)=O)NC(=O)[C@@H](NC(=O)[C@H](CCC(=O)O)NC(=O)[C@H](CS)NC(=O)[C@H](C)NC(=O)[C@H](C)NC(=O)[C@H](C)NC(=O)[C@H](CCC(=O)O)NC(=O)[C@H](CC(C)C)NC(=O)[C@H](CCCNC(=N)N)NC(=O)[C@H](CCC(=O)O)NC(=O)CCCCCNC(=S)Nc1ccc2c(c1)C(=O)OC21c2ccc(O)cc2Oc2cc(O)ccc21)C(C)C)C(=O)NCC(N)=O [FITC-RIZ(254–267)] ({FITC-Ahx}-ERLEAAACEVNDLG-NH2)
Kd [2]: 70 ± 10 µM | Kd [3]: ~170 µM

CC[C@H](C)[C@H](NC(=O)[C@H](CCC(=O)O)NC(=O)CCCCCNC(=S)Nc1ccc2c(c1)C(=O)OC21c2ccc(O)cc2Oc2cc(O)ccc21)C(=O)N[C@@H](CCCNC(=N)N)C(=O)N[C@@H](CS)C(=O)N[C@@H](CC(=O)O)C(=O)N[C@@H](CCC(=O)O)C(=O)N[C@@H](CCCCN)C(=O)N1CCC[C@H]1C(=O)N[C@@H](CCC(=O)O)C(=O)N[C@@H](CC(=O)O)C(=O)N[C@@H](CC(C)C)C(N)=O [FITC-RIZ(309–319)] ({FITC-Ahx}-EIRCDEKPEDL-NH2)
Kd [3]: ~0.36 µM

Rb pocket domain pocket domain (from UniProt P06400)
Kd [4]: 10 µM

B1: RbAB (pocket domain of the retinoblastoma protein, cyclin boxes A and B joined by a two-residue linker) (domain or fragment, human)
chain: GSHTPVRTVMNTIQQLMMILNSASDQPSENLISYFNNCTVNPKESILKRVKDIGYIFKEKFAKAVGQGCVEIGSQRYKLGVRLYYRVMESMLKSEEERLSIQNFSKLLNDNIFHMSLLACALEVVMATYSRSTSQNLDSGTDLSFPWILNVLNLKAFDFYKVIESFIKAEGNLTREMIKHLERCEHRIMESLAWLSDSPLFDLIKQSKDREGEFFQTQKPLKSTSLSLFYKKVYRLAYLRLNTLCERLLSEHPELEHIIWTLFQHTLQNEYELMRDRHLDQIMMCSMYGICKVKNIDLKFKIIVTAYKDLPHAVQETFKRVLIKEEEYDSIIVFYNSVFMQRLKTNILQYASTRPPTLSPIPHIPR
Kd [5]: 90 µM | Kd [6]: 45 ± 20 µM | Kd (FITC-RIZ(309-319)): 0.36 µM | Kd (FITC-RIZ(254-267)): 170 µM

B2: AR: recombinant AR protein, residues 197–341 of human RIZ (FTSA⋯TPAM) preceded by four extraneous amino acids (GSPE) (protein)
chain: GSPEFTSANMRDSAEGPKEDEEKPSASALEQPATLQEVASQEVPPELATPAPAWEPQPEPDERLEAAACEVNDLGEEEEEEEEEDEEEEEDDDDDELEDEGEEEASMPNENSVKEPEIRCDEKPEDLLEEPKTTSEETLEDCSEVTPAM
modifications: left off: GST, end not stated, cleaved
affinity for pocket domain of Rb (in words) ([7]; purified components, ITC and fluorescence anisotropy): submicromolar affinity | residues most affected by RbAB binding (loss of HSQC peak volume) [1]: Residues 306–322 ([…]) were the most affected by RbAB binding | exchange between free and bound forms with RbAB ([1]; 15N-labeled AR, increasing RbAB, PBS pH 7.5, 25 °C): consistent with exchange between the free and bound forms on an intermediate time scale | specificity of binding to RbAB ([1]; displacement by large excess of peptide containing IRCDE motif): AR binding to RbAB is specific | structural state in solution ([8]; NMR, PBS pH 7.5, 2.5 mM DTT, 25 °C): consistent with AR being intrinsically disordered | SSP scores: virtually no residues higher than [8, 9]: ≤ 0.2 | SSP scores: virtually no residues lower than [8, 9]: ≥ −0.2

B3: AR-N: recombinant protein, residues 197–269 (FTSA⋯LGEE) of RIZ preceded by three extraneous amino acids (GSG) (protein)
chain: T2 sequence
modifications: left off: GST, N-terminal, cleaved
heat/enthalpy of binding to RbAB (in words) ([7]; ITC, 25 °C, Tris pH 7.5): little or no heat is released | residues most affected by RbAB binding (loss of HSQC peak volume) [1]: Residues 255–267 in AR-N
